From PubChem BioAssay
H69AR growth 86K: proliferation blockers of H69AR lung cancer cells, primary screen, cell-based, human, 86K library; viability, % at 10 µM; AID 598, 2007; H69AR lung tumor viability, ATP luminescence, 72 h; stronger effect = lower value; hit rate 6% among 85,000;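 active = viability at or below 40%; inactive = viability above 40%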;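 note: multidrug resistant small cell line overexpressing MRP-1 efflux transporter; 100% = mean luminescence of untreated control wells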
HCT116 PTEN-null: growth suppression of PTEN-null HCT116, primary screen, cell-based, CellTiter-Glo; HCT116 PTEN-null viability, 60 h; stronger effect = lower value; viability, % at 10 µM; hit rate 1.2% among 140,000;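 active = viability at or below a set limit, 4 SD under the median of all tested compounds, cut at about 3.7% in these data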;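 note: PTEN knockout HCT116 line with beta catenin targeted HCT116 as companion control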
Fibroblast inh: antiproliferative effect on LL 47 fibroblasts – human, LL 47 cells, CellTiter-Glo luminescence, primary screen; AID 719, 2007; viability, % at 10 µM; LL 47 human lung fibroblast viability, ATP luminescence; stronger effect = lower value; hit rate 1.1% among 85,000;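 active = viability at or below 50% in the single dose screen; inactive = viability above 50%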;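 note: compound exposure lasted 72 h before the ATP readout; 100% = median luminescence of untreated cell-only wells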
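Material: human LL 47 lung fibroblast cells; quantity: 1,150 cells/well; medium: IMEM plus 15% FBS; doses: 0.1% DMSO in all compound wells; timing: overnight attachment after seeding, then 72 h compound exposure at 37 °C; detection: CellTiter-Glo luminescence; measure: % viability of median cell-only signal; controls: cell-only wells, no compound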
HUVEC prolif 384: inhibitors of HUVEC proliferation, primary screen, cell-based, 384-well; CellTiter-Glo luminescence, 72 h; stronger effect = lower value; viability, % at 10 µM (by protocol); hit rate 1.1% among 86,000; AID 648, 2007;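 active = viability at or below 30%; inactive = viability above 30%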;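 note: 100% = median luminescence of DMSO-only cell control wells on each plate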
bCat KO growth: primary screen for growth suppressors in beta-catenin knockout HCT116 cells (colon tumor, human); HCT116 beta-catenin knockout viability, CellTiter-Glo, 60 h; stronger effect = lower value; viability, % at 10 µM; hit rate 1.5% among 140,000; AID 818, 2007;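 active = viability at or under a set limit, the compound median less 4 SD, cut at about 6% in these data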;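 note: 0% = Hyamine 1622 control at 20 µM and 100% = untreated cell control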
* marks the source's active call; other numbers are inactive results. Only a selection was taken, and hits are over-represented in it overall.

Results for CCCOc1c(Br)cc(/C=N/O)cc1OC ?
H69AR growth 86K: 30*; HCT116 PTEN-null: 94; Fibroblast inh: 98; HUVEC prolif 384: 63; bCat KO growth: 109

How did O=C(N/N=C\c1ccc(F)cc1)c1csnn1 do in these assays?
HCT116 PTEN-null: 93; bCat KO growth: 89

Results for CCN(CC)S(=O)(=O)c1ccc(NC(=O)CSc2nnc(-c3ccc(F)cc3)o2)cc1 ?
H69AR growth 86K: 54; HCT116 PTEN-null: 74; Fibroblast inh: 104; HUVEC prolif 384: 94; bCat KO growth: 77

How did CCNc1nc(NCC)n2c(SC(C(=O)Nc3cc(Cl)cc(Cl)c3)c3ccccc3)nnc2n1 (configuration not stated) do in these assays?
HCT116 PTEN-null: 1.2*; bCat KO growth: 1.2*

How did COC(=O)c1cc(=O)n(Cc2cccs2)c(=NCc2cccs2)s1 do in these assays?
HCT116 PTEN-null: 86; bCat KO growth: 92

Results for CCn1c(C)[n+](CCOCC[n+]2c(C)n(CC)c3cc(Cl)c(Cl)cc32)c2cc(Cl)c(Cl)cc21 ?
HCT116 PTEN-null: 107; bCat KO growth: 103

What do the screens show for `Cc1ccc(-n2nnc3c(=O)n(Cc4cc(C)ccc4C)cnc32)cc1`?
H69AR growth 86K: 33*; HCT116 PTEN-null: 80; Fibroblast inh: 99; HUVEC prolif 384: 63; bCat KO growth: 75

Results for CCOC(=O)C1=C(C)NC(=O)NC1c1c(C)nn(-c2ccccc2)c1Cl (configuration not stated) ?
H69AR growth 86K: 81; HCT116 PTEN-null: 107; Fibroblast inh: 97; HUVEC prolif 384: 89; bCat KO growth: 94

What do the screens show for `CCOc1ccccc1N1CCN(C(=O)c2ccc3[nH]c4c(c3c2)CCCC4)CC1`?
HCT116 PTEN-null: 75; bCat KO growth: 77

How did COc1cc2nc(NC(=O)c3ccccc3)[nH]c(=O)c2cc1OC do in these assays?
H69AR growth 86K: 65; HCT116 PTEN-null: 91; Fibroblast inh: 101; HUVEC prolif 384: 103; bCat KO growth: 95

What do the screens show for `CC(C)CCn1cnc2c(c1=O)c1nc3ccccc3nc1n2Cc1ccc2c(c1)OCO2`?
H69AR growth 86K: 30*; HCT116 PTEN-null: 80; Fibroblast inh: 88; HUVEC prolif 384: 86; bCat KO growth: 79

How did NC(=O)c1ccc(Br)c(S(=O)(=O)N2CCCCC2)c1 do in these assays?
H69AR growth 86K: 94; HCT116 PTEN-null: 93; Fibroblast inh: 89; HUVEC prolif 384: 97; bCat KO growth: 98

How did COc1ccc(/C=C/C(=O)c2cc(F)ccc2OC(=O)c2ccccc2C)cc1OC do in these assays?
HCT116 PTEN-null: 2.1*; bCat KO growth: 2.2*

Results for Cc1ccc2c(c1)-c1nc3ccccc3cc1C2=NC1CCCCC1 ?
HCT116 PTEN-null: 2.8*; bCat KO growth: 8

Results for Cc1sc2ncnc(Sc3nnnn3-c3ccccc3)c2c1C ?
H69AR growth 86K: 0.9*; HCT116 PTEN-null: 5; Fibroblast inh: 10*; HUVEC prolif 384: 26*; bCat KO growth: 7

How did COC(=O)c1ccc2c(=O)n(CCCN3CCOCC3)c(=S)[nH]c2c1 do in these assays?
H69AR growth 86K: 86; HCT116 PTEN-null: 86; Fibroblast inh: 97; HUVEC prolif 384: 95; bCat KO growth: 96

Results for O=C(c1cc([N+](=O)[O-])ccc1N1CCOCC1)N1CCCC1 ?
HCT116 PTEN-null: 107; bCat KO growth: 100

How did Cc1cccc(C(=O)N[C@H](C(=O)OCC(=O)NC(=O)c2cccn2C)C(C)C)c1 do in these assays?
HCT116 PTEN-null: 97; bCat KO growth: 93

What do the screens show for `O=c1c2ccccc2nc(SCc2nc3ccccc3s2)n1Cc1ccco1`?
H69AR growth 86K: 33*; HCT116 PTEN-null: 69; Fibroblast inh: 60; HUVEC prolif 384: 42; bCat KO growth: 71
